Results taken from paper PMC7931189 (ACS Omega, 2021).
“Also recorded” adds a separate entry of the source.

How the values were obtained:
[1] = test system: human colorectal carcinoma cells (HCT-116); experiment: Antiproliferative activity by the MTT assay, HCT-116; type: cell-based; details: for IC50: Homo sapiens, HCT-116, 48 h, read-out: IC50 HCT-116; for inhibitory action on HCT-116 cells: MTT, 48 h post treatment, result in words
Summary of the method: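 HCT-116 cells grown in DMEM with L-glutamine, fetal bovine serum, selenium chloride and penicillin-streptomycin; exposed to test compound at 0.06–0.7 mg/mL for 48 h, untreated wells as control. MTT (5.0 mg/mL) added for 4 h, then DMSO; absorbance read at 570 nm. Percent viability calculated relative to control; one-way ANOVA with Student's t-test for p-values.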

HCT-116 cells = experiment: Nuclear DNA staining; type: cell-based, human; details: 0.1 mg/mL, 48 h, compared to nontreated control
Summary of the method: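 HCT-116 cells exposed to test compound at 0.1 mg/mL for 48 h alongside untreated controls. Cells then fixed in 4% paraformaldehyde, permeabilised with Triton X-100 in PBS and stained with DAPI. Nuclei imaged by confocal scanning microscopy at 200× magnification and scored for loss of staining, condensation and disintegration.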

Row | IC50 [1] | SMILES | inhibitory action on HCT-116 cells [1] | nuclear staining / nuclear disintegration of DAPI stained HCT-116 cells (HCT-116 cells)
1 | 267 ± 30 µM | CN(C)c1ccc(C=NNC(=O)C(C)(C)C(O)c2ccc(Cl)cc2)cc1 (stereo not shown) [compound 3, 3-(4-chlorophenyl)-N′-(4-(dimethylamino)benzylidene)-3-hydroxy-2,2-dimethylpropanehydrazide] | showed inhibitory activities | significant loss (arrows) of staining; also recorded: significant loss of nuclear staining
2 | 1650 ± 60 µM | CC(C)(C(=O)NN)C(O)c1ccc(Cl)cc1 (stereo not shown) [compound 2, 3-(4-chlorophenyl)-3-hydroxy-2,2-dimethylpropanehydrazide] | showed inhibitory activities | 
3 | 1270 ± 40 µM | CC(C)(C(=O)O)C(O)c1ccc(Cl)cc1 (stereo not shown) [compound 1, 3-(4-chlorophenyl)-3-hydroxy-2,2-dimethylpropanoic acid] | showed inhibitory activities | 
